The record followed here is ChEMBL document CHEMBL3861968, “Neuroactive and Anti-inflammatory Frankincense Cembranes: A Structure-Activity Study” (J Nat Prod, 2016).

Molecules are shown by their SMILES.

What all share (format): cell-based
For assay [1], the target named is T1, Heat sensitive channel TRPV3 (Rattus norvegicus) (UniProt Q4QYD9).
T1 sequence (whole entry): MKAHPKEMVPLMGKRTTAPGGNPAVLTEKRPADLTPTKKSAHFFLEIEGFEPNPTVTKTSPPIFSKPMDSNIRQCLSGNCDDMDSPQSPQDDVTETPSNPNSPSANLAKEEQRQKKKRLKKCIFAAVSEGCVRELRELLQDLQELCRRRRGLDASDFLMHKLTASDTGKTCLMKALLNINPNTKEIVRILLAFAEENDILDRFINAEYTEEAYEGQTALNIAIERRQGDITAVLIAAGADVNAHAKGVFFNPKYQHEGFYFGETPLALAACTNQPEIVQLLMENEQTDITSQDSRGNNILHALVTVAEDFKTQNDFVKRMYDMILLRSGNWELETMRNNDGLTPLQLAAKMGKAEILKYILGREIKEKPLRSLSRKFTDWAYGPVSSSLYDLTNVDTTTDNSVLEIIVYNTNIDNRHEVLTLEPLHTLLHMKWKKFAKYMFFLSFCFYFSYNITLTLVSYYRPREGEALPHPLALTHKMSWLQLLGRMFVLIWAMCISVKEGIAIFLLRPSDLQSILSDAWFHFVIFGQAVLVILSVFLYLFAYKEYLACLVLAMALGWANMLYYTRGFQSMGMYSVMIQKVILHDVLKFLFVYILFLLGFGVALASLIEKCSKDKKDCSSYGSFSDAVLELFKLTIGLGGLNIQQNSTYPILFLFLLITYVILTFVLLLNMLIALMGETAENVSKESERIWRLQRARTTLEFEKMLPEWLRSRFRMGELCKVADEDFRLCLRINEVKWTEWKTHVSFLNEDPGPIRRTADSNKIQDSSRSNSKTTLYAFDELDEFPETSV
As to the kind of experiment: Activation of rat TRPV3 overexpressed in HEK293 cells assessed as increase in 2-aminoethoxydiphenyl borate-induced intracellular calcium concentration by Fluo-4AM dye-based spectrofluorometry relative to ionomycin. The method in brief: (§1)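 Stable rat TRPV3 HEK293 cells in MEM with 10% FBS, 37 °C, 5% CO2. Pre-sensitized with 2-APB (100 μM). Loaded 1 h at room temperature with Fluo-4 AM (4 μM), washed, held in Tyrode's buffer pH 7.4 in a stirred cuvette. Untransfected HEK293 baseline subtracted. EC50 taken from sigmoidal variable-slope fit. Efficacy expressed relative to 4 μM ionomycin. At least triplicate.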

The target in assay [2] is T2, Heat sensitive channel TRPV3 (Rattus norvegicus, UniProt Q4QYD9).
T2 sequence (Q4QYD9 whole entry): T1 sequence (whole entry)
In words: Activation of rat TRPV3 overexpressed in HEK293 cells assessed as increase in 2-aminoethoxydiphenyl borate-induced intracellular calcium concentration by Fluo-4AM dye-based spectrofluorometry. The method in brief:
as §1

For assay [3], the target named is T2, Heat sensitive channel TRPV3. As to the kind of experiment: Antagonist activity at rat TRPV3 overexpressed in HEK293 cells assessed as inhibition of thymol-induced increase in intracellular Ca2+ levels preincubated for 5 mins prior to thymol-stimulation by Fluo-4AM dye-based spectrofluorometry. The method in brief: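 Compounds added 5 min before thymol (100 μM). Thymol-alone response taken as 100%. IC50 of inhibition of the [Ca2+]i rise taken from sigmoidal variable-slope fit. At least triplicate. ANOVA with Bonferroni.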

Assay [4] is described as follows: Inhibition of TNFalpha-induced NFkappaB activation in mouse NIH-3T3 cells expressing NFkappaB (unknown origin) preincubated for 15 mins followed by TNFalpha addition measured after 6 hrs by luciferase reporter gene assay. The following applies: NIH3T3.
In assay [5] the target is T3, Transient receptor potential cation channel subfamily V member 3 (Mus musculus, UniProt Q8K424).
T3 sequence (Q8K424 whole entry): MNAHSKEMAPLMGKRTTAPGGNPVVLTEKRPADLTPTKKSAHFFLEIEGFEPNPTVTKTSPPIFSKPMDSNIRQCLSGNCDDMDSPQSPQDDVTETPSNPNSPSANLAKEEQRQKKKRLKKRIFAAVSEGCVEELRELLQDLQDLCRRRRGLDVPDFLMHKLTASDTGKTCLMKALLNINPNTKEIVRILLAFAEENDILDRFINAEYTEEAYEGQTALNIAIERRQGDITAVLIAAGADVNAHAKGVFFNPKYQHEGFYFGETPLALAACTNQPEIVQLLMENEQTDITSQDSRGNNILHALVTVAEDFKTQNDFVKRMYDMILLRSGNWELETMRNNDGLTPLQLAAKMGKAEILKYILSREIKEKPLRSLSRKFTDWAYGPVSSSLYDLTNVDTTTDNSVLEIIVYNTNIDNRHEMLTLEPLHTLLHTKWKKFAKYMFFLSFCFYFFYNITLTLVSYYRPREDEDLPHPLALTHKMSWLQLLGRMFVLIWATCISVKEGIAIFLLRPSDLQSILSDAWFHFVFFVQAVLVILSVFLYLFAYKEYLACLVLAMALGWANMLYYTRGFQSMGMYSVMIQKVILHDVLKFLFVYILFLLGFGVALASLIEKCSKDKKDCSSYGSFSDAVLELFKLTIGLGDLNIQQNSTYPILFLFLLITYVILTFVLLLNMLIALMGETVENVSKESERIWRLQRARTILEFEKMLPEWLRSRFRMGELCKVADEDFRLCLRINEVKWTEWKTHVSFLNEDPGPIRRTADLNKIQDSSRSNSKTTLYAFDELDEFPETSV
In words: Agonist activity at mouse YFP-tagged TRPV3 expressed in HEK293 cells assessed as increase in calcium influx by Fluo-2-AM dye based microscopic analysis.

In the case of `C/C1=C\CC/C(C)=C/C[C@](O)(C(C)C)CC/C(C)=C/CC1`, the Emax in assay [1] worked out at 62.4%. Moreover, in assay [2], the EC50 was found to be 0.17 µM. For the same compound, the IC50 in assay [3] is 0.15 µM; in assay [4], greater than 50 µM.

With `C/C1=C\C[C@]2(C(C)C)CC[C@@](C)(O2)[C@H](O)CC/C(C)=C/CC1`, the Emax in assay [1] was 38%. The EC50 in assay [2] was determined as 7.3 µM. The IC50 in assay [3] was 12.3 µM; in assay [4] it was greater than 50 µM.

`C/C1=C\C[C@]2(C(C)C)CC[C@@](C)(O2)[C@@H](OC(=O)c2ccccc2)CC/C(C)=C/CC1` returned a 50% inhibitory concentration (IC50) in assay [4] greater than 50 µM.

In the case of `CC(=O)O[C@H]1CC[C@@]2(C)O[C@H]2CC/C(C)=C/C[C@]2(C(C)C)CC[C@@]1(C)O2`, the Emax in assay [1] was found to be 31.6%. The EC50 in assay [2] is 8.6 µM. Besides, the IC50 is 21.1 µM in assay [3] and greater than 50 µM in assay [4].

The compound `C/C1=C\C[C@]2(C(C)C)CC[C@@](C)(O2)[C@@H](OC(=O)/C=C/c2ccccc2)CC/C(C)=C/CC1` came in with an IC50 in assay [4] greater than 50 µM.

Consider `CCCCCCCCC(=O)O[C@H]1CC/C(C)=C/CC/C(C)=C/C[C@]2(C(C)C)CC[C@@]1(C)O2`, for which the concentration for half-maximal inhibition (IC50) in assay [4] turned out to be 35.5 µM.

As for `C/C1=C\C[C@]2(C(C)C)CC[C@@](C)(O2)[C@@H](OC(=O)Cc2ccccc2)CC/C(C)=C/CC1`, the Emax in assay [1] was found to be 25.6%. In assay [2], the EC50 is 1.2 µM. Also, the IC50 stood at 21.7 µM in assay [3] and 22.4 µM in assay [4].

On to `CC(=O)O[C@H]1CC/C(C)=C/CC[C@]2(C)O[C@@H]2C[C@]2(C(C)C)CC[C@@]1(C)O2`, for which the Emax in assay [1] is 57.7%. In addition, in assay [2], the EC50 was 8.8 µM. For the same compound, the IC50 in assay [3] is 13.2 µM; in assay [4], greater than 50 µM.

`Cc1ccc(C(C)C)c(O)c1` [THYMOL]: the Emax in assay [1] was determined as 49.4%. Besides, in assay [2], the EC50 is 29 µM.

Take `C/C1=C\C[C@]2(C(C)C)CC[C@@](C)(O2)[C@@H](O)CC/C(C)=C/CC1` [INCENSOLE]: in assay [1], the maximum response (Emax) came out at 65.1%. Also, the EC50 in assay [2] came out at 2.1 µM. The IC50 in assay [3] is 2.1 µM; in assay [4] it was greater than 50 µM.

With `CC1=C2CC/C(C)=C/CC[C@]3(C)O[C@@H]3CC/C(C)=C/[C@@H]2OC1`, the IC50 in assay [4] was greater than 50 µM.

In turn, `NC(=O)c1sc(-c2ccsc2)cc1N` came in with an IC50 in assay [4] of 7.9 µM.

Take `CC1=C2CC/C(C)=C/CC[C@]3(C)O[C@@H]3CC/C(C)=C/[C@@H]2OC1=O`: the Emax in assay [1] is 21.3%. Further, the EC50 in assay [2] came out at 30.1 µM. For the same compound, the IC50 in assay [3] was greater than 100 µM; in assay [4], greater than 50 µM.

As to `C/C1=C\CC[C@]2(C)O[C@@H]2C[C@]2(C(C)C)CC[C@@](C)(O2)[C@@H](O)CC1`, in assay [1], the Emax amounted to 27.2%. In addition, in assay [2], the EC50 was 25.4 µM. Further, the IC50 in assay [3] was greater than 100 µM; in assay [4] it was greater than 50 µM.

As to `CC(=O)O[C@H]1CC/C(C)=C/CC/C(C)=C/C[C@]2(C(C)C)CC[C@@]1(C)O2`, the maximal effect (Emax) in assay [1] is 43.4%. In addition, the EC50 in assay [2] is 1.4 µM; in assay [5] it was 16 µM. Moreover, the IC50 in assay [3] is 2.2 µM; in assay [4], greater than 50 µM.

`C/C1=C\C[C@]2(C(C)C)CC[C@@](C)(O2)C(=O)CC/C(C)=C/CC1` came in with an IC50 in assay [4] greater than 50 µM.
